# Reference: ChEMBL document CHEMBL1125789, “Synthesis and selective class III antiarrhythmic activity of novel N-heteroaralkyl-substituted 1-(aryloxy)-2-propanolamine and related propylamine derivatives” (J Med Chem, 1991)
# Columns and labels:
# [1] = tested on: Canis familiaris; assay: Ventricular effective refractory period by the compound in open chest anesthetized dog, after iv administration at a dose of 0.25 mg/kg.; type: functional, Canis lupus familiaris, Heart
# [2] = organism: Canis familiaris; assay: Maximum rate of rise of the upstroke of transmembrane potential, in canine Purkinje Fibers at a concentration of 0.10 uM at 1000 ms (simulating normal heart rate); type: functional; conditions: Canis lupus familiaris, Purkinje fiber
# Summary of the method: (§1)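 Isolated canine Purkinje fiber bundles were driven by square-wave pulses 2.0 ms long at 2× threshold and equilibrated ≥1 h to steady state. Each concentration was superfused 45–60 min before recording, and action potentials were sampled at 4–6 sites per fiber in control and after drug, giving Vmax and APD to −60 mV.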
# [3] = tested on: Canis familiaris; assay: Mean arterial pressure by the compound in open chest anesthetized dog, after iv administration at a dose of 0.05 mg/kg.; type: functional, Canis lupus familiaris, Artery
# Summary of the method: (§2)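 Hemodynamics (heart rate, mean arterial pressure) recorded in pentobarbital-anesthetized (30 mg/kg iv, 5 mg/kg per h maintenance) open-chest mongrel dogs during the refractoriness study at BCL 300 ms. Readings were taken before and after iv or intraduodenal compound and expressed as change from control.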
# [4] = tested on: Canis familiaris; assay: Mean arterial pressure by the compound in open chest anesthetized dog, after iv administration at a dose of 0.50 mg/kg.; type: functional, Canis lupus familiaris, Artery; conditions: dose 0.5 mg/kg; summary of the method: as §2
# [5] = tested on: Canis familiaris; assay: Ventricular conduction time by the compound in open chest anesthetized dog, after iv administration at a dose of 0.50 mg/kg.; type: functional, Canis lupus familiaris, Heart; conditions: dose 0.5 mg/kg
# Summary of the method: (§3)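 Mongrel dogs were anesthetized with sodium pentobarbital (30 mg/kg iv, then 5 mg/kg per h), the chest opened, and the heart paced at BCL 300 ms. Compound was given iv or intraduodenally. Ventricular conduction time was taken as the interval between electrograms at the proximal and distal sites of the recording electrode array. 2-5 dogs per dose.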
# [6] = tested on: Canis familiaris; assay: Ventricular effective refractory period by the compound in open chest anesthetized dog, after iv administration at a dose of 0.50 mg/kg.; type: functional, Canis lupus familiaris, Heart; conditions: dose 0.5 mg/kg
# [7] = organism: Canis familiaris; assay: repolarization to reach -60mV, in canine Purkinje Fibers at a concentration of 0.01 uM at 1000 ms (simulating normal heart rate); type: functional, Canis lupus familiaris, Purkinje fiber
# Summary of the method: (§4)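 Purkinje fiber bundles were stimulated with square-wave current pulses of 2.0 ms at twice threshold and equilibrated for at least 1 h, or until action potential parameters were steady. Each concentration was superfused for 45-60 min to reach steady state. Action potentials were recorded at four to six sites per fiber, under control and after drug.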
# [8] = tested on: Canis familiaris; assay: Ventricular conduction time by the compound in open chest anesthetized dog, after iv administration at a dose of 0.25 mg/kg.; type: functional, Canis lupus familiaris, Heart; summary of the method: as §3
# [9] = tested on: Canis familiaris; assay: Heart beat by the compound in open chest anesthetized dog, after iv administration at a dose of 0.25 mg/kg.; type: functional, Canis lupus familiaris; summary of the method: as §2
# [10] = tested on: Canis familiaris; assay: Heart beat by the compound in open chest anesthetized dog, after iv administration at a dose of 0.50 mg/kg.; type: functional, Canis lupus familiaris; conditions: dose 0.5 mg/kg; summary of the method: as §2
# [11] = organism: Canis familiaris; assay: Maximum rate of rise of the upstroke of transmembrane potential, in canine Purkinje Fibers at a concentration of 0.10 uM at 300 ms (simulating tachycardia); type: functional; conditions: Canis lupus familiaris, Purkinje fiber; summary of the method: as §1
# [12] = tested on: Canis familiaris; assay: Atrial effective refractory period by the compound in open chest anesthetized dog, after iv administration at a dose of 0.05 mg/kg.; type: functional, Canis lupus familiaris, Cardiac atrium
# Summary of the method: (§5)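 Open-chest mongrel dogs under sodium pentobarbital anesthesia (30 mg/kg iv plus 5 mg/kg per h), paced at basic cycle length 300 ms. Atrial effective refractory period was determined by electrical stimulation before and after iv or intraduodenal compound and reported as change from control.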
# [13] = tested on: Canis familiaris; assay: Atrial effective refractory period by the compound in open chest anesthetized dog, after iv administration at a dose of 0.25 mg/kg.; type: functional, Canis lupus familiaris, Cardiac atrium; summary of the method: as §5
# [14] = tested on: Canis familiaris; assay: Atrial conduction time by the compound in open chest anesthetized dog, after iv administration at a dose of 0.25 mg/kg.; type: functional, Canis lupus familiaris, Cardiac atrium
# Summary of the method: (§6)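 Mongrel dogs anesthetized with sodium pentobarbital (30 mg/kg iv, then 5 mg/kg per h), chest opened, paced at BCL 300 ms. Atrial conduction time was taken as the interval between electrograms recorded at the proximal and distal sites of the atrial recording electrode array, before and after iv or intraduodenal dosing. Values are changes from control.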
# [15] = tested on: Canis familiaris; assay: Atrial conduction time by the compound in open chest anesthetized dog, after iv administration at a dose of 0.50 mg/kg.; type: functional, Canis lupus familiaris, Cardiac atrium; conditions: dose 0.5 mg/kg; summary of the method: as §6
# [16] = organism: Canis familiaris; assay: repolarization to reach -60mV, in canine Purkinje Fibers at a concentration of 0.10 uM at 1000 ms (simulating normal heart rate); type: functional, Canis lupus familiaris, Purkinje fiber; summary of the method: as §4
# [17] = organism: Canis familiaris; assay: Maximum rate of rise of the upstroke of transmembrane potential, in canine Purkinje Fibers at a concentration of 0.03 uM at 300 ms (simulating tachycardia); type: functional; conditions: Canis lupus familiaris, Purkinje fiber; summary of the method: as §1
# [18] = organism: Canis familiaris; assay: Repolarization to reach -60mV, in canine Purkinje Fibers at a concentration of 0.10 uM at 300 ms (simulating tachycardia); type: functional, Canis lupus familiaris, Purkinje fiber; summary of the method: as §1
# [19] = organism: Canis familiaris; assay: Repolarization to reach -60mV, in canine Purkinje Fibers at a concentration of 0.01 uM at 300 ms (simulating tachycardia); type: functional, Canis lupus familiaris, Purkinje fiber; summary of the method: as §1
# [20] = tested on: Canis familiaris; assay: Mean arterial pressure by the compound in open chest anesthetized dog, after iv administration at a dose of 0.25 mg/kg.; type: functional, Canis lupus familiaris, Artery; summary of the method: as §2
# [21] = tested on: Canis familiaris; assay: Heart beat by the compound in open chest anesthetized dog, after iv administration at a dose of 0.05 mg/kg.; type: functional, Canis lupus familiaris; summary of the method: as §2
# [22] = tested on: Canis familiaris; assay: Atrial effective refractory period by the compound in open chest anesthetized dog, after iv administration at a dose of 0.50 mg/kg.; type: functional, Canis lupus familiaris, Cardiac atrium; conditions: dose 0.5 mg/kg; summary of the method: as §5
# [23] = organism: Canis familiaris; assay: Maximum rate of rise of the upstroke of transmembrane potential, in canine Purkinje Fibers at a concentration of 0.01 uM at 1000 ms (simulating normal heart rate); type: functional; conditions: Canis lupus familiaris, Purkinje fiber; summary of the method: as §1
# [24] = organism: Canis familiaris; assay: repolarization to reach -60mV, in canine Purkinje Fibers at a concentration of 0.03 uM at 1000 ms (simulating normal heart rate); type: functional, Canis lupus familiaris, Purkinje fiber; summary of the method: as §4
# [25] = organism: Canis familiaris; assay: Maximum rate of rise of the upstroke of transmembrane potential, in canine Purkinje Fibers at a concentration of 0.03 uM at 1000 ms (simulating normal heart rate); type: functional; conditions: Canis lupus familiaris, Purkinje fiber; summary of the method: as §1
# [26] = tested on: Canis familiaris; assay: Ventricular conduction time by the compound in open chest anesthetized dog, after iv administration at a dose of 0.05 mg/kg.; type: functional, Canis lupus familiaris, Heart; summary of the method: as §3
# [27] = tested on: Canis familiaris; assay: Atrial conduction time by the compound in open chest anesthetized dog, after iv administration at a dose of 0.05 mg/kg.; type: functional, Canis lupus familiaris, Cardiac atrium; summary of the method: as §6
# [28] = tested on: Canis familiaris; assay: Ventricular effective refractory period by the compound in open chest anesthetized dog, after iv administration at a dose of 0.05 mg/kg.; type: functional, Canis lupus familiaris, Heart
# [29] = organism: Canis familiaris; assay: Maximum rate of rise of the upstroke of transmembrane potential, in canine Purkinje Fibers at a concentration of 0.01 uM at 300 ms (simulating tachycardia); type: functional; conditions: Canis lupus familiaris, Purkinje fiber; summary of the method: as §1
SMILES,VERP [1],MBP [3],MBP [4],VCT [5],VERP [6],APD [7],VCT [8],HR [9],HR [10],AERP [12],AERP [13],ACT [14],ACT [15],APD [16],APD [18],APD [19],MBP [20],HR [21],AERP [22],APD [24],also measured
CN(CCOc1ccc(NS(C)(=O)=O)cc1)CCc1ccc(NS(C)(=O)=O)cc1 [DOFETILIDE],25,1,-2,-4,27,37%,-5,-21,-24,46,60,-6,-9,85%,29%,22%,1,-14,65,67%,Vmax [2]: 5; Vmax [11]: 5; Vmax [17]: 7; Vmax [23]: 4; Vmax [25]: 2; VCT [26]: -4; ACT [27]: -4; VERP [28]: 23; Vmax [29]: 4
Cc1cccc(CCN2CCC(C(=O)c3ccc(NS(C)(=O)=O)cc3)CC2)n1,23,2,-15,-3,24,27%,-2,-25,-29,28,38,1,1,54%,24%,11%,-11,-10,44,53%,VCT [26]: -3; ACT [27]: 1; VERP [28]: 18
